ChEMBL document CHEMBL1127706, “HIV-inhibitory natural products. 11. Comparative studies of sulfated sterols from marine invertebrates” (J Med Chem, 1994)

What was measured:
CCRF-CEM [1] = test: Effective concentration was tested for cytoprotective effect against HIV-1 infection in CEM cells; format: functional, cell-based; details: Homo sapiens
Procedure, shortened: (§1)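 CEM-SS cells in RPMI 1640 without phenol red (5% FBS, 2 mM L-glutamine, gentamicin), resuspended at 1×10^5 cells/mL, infected with HIV-1 RF at MOI 0.01-0.05. Sterols dissolved in DMSO, serially diluted in medium (final DMSO ≤1%), top concentration 100 μg/mL. Incubated 6 days at 37 °C, 5% CO2. Cytoprotection read by XTT tetrazolium viability, relative to uninfected untreated controls.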

[2] = test system: Human immunodeficiency virus 1; test: Inhibition of HIV-1 mediated cytotoxicity in CEM (human leukemia) cells.; format: functional, organism-based; details: Human immunodeficiency virus 1, CCRF-CEM; procedure, shortened: as §1
CCRF-CEM [3] = test: Effective concentration was tested for cytoprotective effect against HIV-2 CBL 20 strain infection in CEM cells; format: functional, cell-based; details: Homo sapiens
Procedure, shortened: (§2)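 HIV-2 strain CBL20 infection of CEM cells at MOI 0.01-0.05. Sterols in DMSO, diluted in complete medium (final DMSO ≤1%), maximum 100 μg/mL. Uninfected CEM-SS controls run for toxicity. XTT viability read after 6 days in culture at 37 °C, 5% CO2. Protection expressed as percent of uninfected, untreated controls.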

[4] = test system: Human immunodeficiency virus 2; test: Inhibition of HIV-2 (CBL20) nediated cytotoxicity in CEM (human leukemia) cells.; details: Human immunodeficiency virus 2, CCRF-CEM
CCRF-CEM [5] = test: Effective concentration for cytoprotective effect against HIV-1 infection in CEM cells; No protection of cells to HIV-induced Killing; format: functional, cell-based, Homo sapiens; procedure, shortened: as §1
CCRF-CEM [6] = test: Effective concentration for cytoprotective effect against HIV-2 CBL 20 strain infection in CEM cells; No protection of cells to HIV-induced Killing; format: functional, cell-based, Homo sapiens; procedure, shortened: as §2
CCRF-CEM [7] = test: Inhibitory concentration for cytoprotective effect against HIV-1 infection in CEM cells.; format: functional, cell-based; details: Homo sapiens; procedure, shortened: as §1
CCRF-CEM [8] = test: Effective concentration for cytoprotective effect against HIV-2 infection in CEM cells; No protection of cells to HIV-induced Killing; format: functional, cell-based; details: Homo sapiens
Procedure, shortened: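 Anticytopathicity test against HIV-2 strain ROD in CEM cells at MOI 0.01-0.05. Cells were held in RPMI 1640 with 5% FBS, and sterols were given from DMSO stocks (final DMSO ≤1%), up to 100 μg/mL. Cultures ran 6 days at 37 °C. Protection from viral killing was scored as percent, with host-cell cytotoxicity assessed in parallel.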

SMILES	EC50 (CCRF-CEM [1])	EC50 (CCRF-CEM [3])	IC50 (CCRF-CEM [7])	IC50 [2]	IC50 [4]	EC50 (CCRF-CEM [5])	EC50 (CCRF-CEM [6])	EC50 (CCRF-CEM [8])
C=C(C)CCC[C@@H](COS(=O)(=O)O)[C@H]1CC[C@H]2[C@@H]3CCC4[C@H](O)[C@H](OS(=O)(=O)O)CC[C@]4(C)[C@H]3CC[C@]12C (some centres undefined)	97 µM	161 µM		> 161 µM	> 161 µM			
C[C@H](CCC(=O)NC(CO)CS(=O)(=O)O)[C@H]1[C@@H](O)[C@H](O)[C@H]2[C@@H]3C[C@@H](O)[C@@]4(O)C[C@@H](O)CC[C@]4(C)[C@H]3CC[C@]12C (some centres undefined)				> 174 µM	> 174 µM	No protection	No protection	
CC(C)[C@H](CC[C@@H](C)[C@H]1C[C@H](OS(=O)(=O)[O-])[C@H]2[C@@H]3C[C@H](O)C4C[C@@H](O)CC[C@]4(C)[C@H]3CC[C@@]21C)OC1OCC(O)C(O)C1O.[Na+] (some centres undefined)				> 126 µM	> 126 µM	No protection	No protection	
CC(C)CCC[C@@H](COS(=O)(=O)[O-])[C@H]1CCC2C3CC=C4[C@H](O)[C@H](OS(=O)(=O)[O-])[C@H](O)C[C@]4(C)C3CC[C@@]21C.[Na+].[Na+] (some centres undefined)						No protection		
CC(C)C(CCOS(=O)(=O)[O-])CC[C@@H](C)[C@H]1[C@@H](O)[C@H](O)C2[C@]3(O)C[C@@H](O)[C@@]4(O)C[C@@H](O)CC[C@]4(C)C3CC[C@@]21C.[Na+] (some centres undefined)				> 164 µM	> 164 µM	No protection	No protection	
CCC(C)(C)C(C)CC[C@@H](C)[C@H]1CC[C@H]2[C@@H]3C[C@H](OS(=O)(=O)O)C4C[C@H](OS(=O)(=O)O)[C@@H](OS(=O)(=O)O)C[C@]4(C)[C@H]3CC[C@]12C (some centres undefined)	3 µM	7 µM		17 µM	94 µM			
CC(C)C1(CC[C@@H](C)[C@H]2CC[C@@]3(C)C4C[C@H](OS(=O)(=O)O)C5C[C@H](OS(=O)(=O)O)[C@@H](OS(=O)(=O)O)C[C@]5(C)C4=CC[C@]23C)CC1C (some centres undefined)	13 µM	8 µM		> 128 µM	51 µM			
CC(C)CCC[C@@H](COS(=O)(=O)O)[C@H]1CC[C@H]2[C@@H]3CC[C@H]4C[C@H](OS(=O)(=O)O)CC[C@]4(C)[C@H]3CC[C@]12C	164 µM	> 63 µM		> 312 µM	> 156 µM			
COC1([C@@H]2C=C3[C@H](O)C[C@]4(O)C(CC[C@@]5(C)C4[C@@H](OS(=O)(=O)[O-])[C@H](O)[C@@H]5[C@H](C)/C=C/[C@H](CO)C(C)C)[C@@]3(C)CC2)OCC(O)C(O)C1O.[Na+] (some centres undefined)				64 µM	> 64 µM	No protection		
CC(C)CCC[C@@H](COS(=O)(=O)O)[C@H]1CCC2C3CC=C4C[C@H](O)[C@@H](OS(=O)(=O)O)C[C@]4(C)C3CC[C@@]21C (some centres undefined)	97 µM			> 161 µM	> 161 µM			
CC(=O)O[C@H](CCC(C)C)[C@@H](C)[C@H]1CCC2C3C[C@H](OS(=O)(=O)O)C4C[C@@H](OS(=O)(=O)O)CC[C@]4(C)C3=CC[C@@]21C (some centres undefined)	18 µM	3 µM		> 150 µM	> 150 µM			
CC(C)CCC[C@@H](COS(=O)(=O)O)[C@H]1CCC2C3CC=C4[C@@H](O)[C@H](OS(=O)(=O)O)CC[C@]4(C)C3CC[C@@]21C (some centres undefined)	241 µM	80 µM		> 322 µM	> 161 µM			
CC(C)CC[C@@H](O)[C@@H](C)[C@H]1CCC2C3C[C@H](OS(=O)(=O)O)C4C[C@@H](OS(=O)(=O)O)CC[C@]4(C)C3=CC[C@@]21C (some centres undefined)	19 µM	128 µM		> 161 µM	> 161 µM			
CC(=O)O[C@@H]1C[C@H]2[C@@H]3C[C@H](OP(=O)([O-])OC4OC(CO)C(O)C(O)C4O)C4C[C@@H](OS(=O)(=O)[O-])CC[C@]4(C)[C@H]3CC[C@]2(C)[C@H]1[C@H](C)CCCC(C)C.[Na+].[Na+] (some centres undefined)				> 125 µM	> 125 µM	No protection		13 µM
C=C(C)CCC[C@@H](COS(=O)(=O)O)[C@H]1CC[C@H]2[C@@H]3CC[C@]4(O)[C@H](O)[C@H](OS(=O)(=O)O)CC[C@]4(C)[C@H]3CC[C@]12C	86 µM	39 µM		> 157 µM	> 157 µM			

More lines, main results first:

EC50 (CCRF-CEM [1])	EC50 (CCRF-CEM [3])	IC50 (CCRF-CEM [7])	SMILES	IC50 [2]	IC50 [4]	EC50 (CCRF-CEM [5])	EC50 (CCRF-CEM [6])	EC50 (CCRF-CEM [8])
13 µM			CC(=O)O[C@H](CCC(C)C)[C@@H](C)[C@H]1CC[C@H]2[C@@H]3C[C@H](OS(=O)(=O)O)C4C[C@@H](OS(=O)(=O)O)CC[C@]4(C)[C@H]3CC[C@]12C (some centres undefined)	> 149 µM				
122 µM	107 µM		CC(C)CCC[C@@H](COS(=O)(=O)O)[C@H]1CC[C@H]2[C@@H]3CCC4[C@H](O)[C@H](OS(=O)(=O)O)CC[C@]4(C)[C@H]3[C@@H](O)[C@@H](O)[C@]12C (some centres undefined)	> 152 µM	> 152 µM			
		> 123 µM	CC(C)[C@H](CC[C@@H](C)[C@H]1C[C@H](OS(=O)(=O)[O-])[C@H]2[C@@H]3[C@H](O)[C@H](O)C4C[C@@H](O)CC[C@]4(C)[C@H]3CC[C@@]21C)OC1OCC(O)C(O)C1O.[Na+] (some centres undefined)		69 µM	No protection	No protection	
157 µM	110 µM		CC(C)CCC[C@@H](COS(=O)(=O)O)[C@H]1CC[C@H]2[C@@H]3CCC4[C@H](O)[C@H](OS(=O)(=O)O)CC[C@]4(C)[C@H]3[C@@H](O)C[C@]12C (some centres undefined)	> 313 µM	> 157 µM			
48 µM			CC(C)CC[C@@H](O)[C@@H](C)[C@H]1CC[C@H]2[C@@H]3C[C@H](OS(=O)(=O)O)C4C[C@@H](OS(=O)(=O)O)CC[C@]4(C)[C@H]3CC[C@]12C (some centres undefined)	> 160 µM				
6 µM	3 µM		CC(CC[C@@H](C)[C@H]1CC[C@H]2[C@@H]3C[C@H](OS(=O)(=O)O)C4C[C@H](OS(=O)(=O)O)[C@@H](OS(=O)(=O)O)C[C@]4(C)[C@H]3CC[C@]12C)C(C)(C)C (some centres undefined)	41 µM	41 µM			
6 µM	2 µM		CC(C)C(C)CC[C@@H](C)[C@H]1CC[C@H]2[C@@H]3C[C@H](OS(=O)(=O)O)C4C[C@H](OS(=O)(=O)O)[C@@H](OS(=O)(=O)O)C[C@]4(C)[C@H]3CC[C@]12C (some centres undefined)	56 µM	56 µM			
